{"source": "ChEMBL document CHEMBL2021795", "about": "“Novel epigallocatechin gallate (EGCG) analogs activate AMP-activated protein kinase pathway and target cancer stem cells” (2012)", "key": {"MDA-MB-231 [1]": {"test_system": "MDA-MB-231", "test": "Antiproliferative activity against human MDA-MB-231 cells after 24 hrs by MTT assay", "format": "functional, cell-based", "procedure,_shortened": "(§1)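 MDA-MB-231 cells were grown in 96-well plates to 70–80% confluency. Compounds or metformin were added for 24 h at 37°C, then MTT read-out. Samples were run in triplicate in three independent experiments. Data are mean ± SD, expressed as percent of untreated control (100%).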"}, "MDA-MB-231 [2]": {"test_system": "MDA-MB-231", "test": "Inhibition of mammosphere formation in human MDA-MB-231 cells at 20 uM after 7 days by inverted phase-contrast microscopy", "format": "functional", "settings": "MDA-MB-231, 168 h", "procedure,_shortened": "(§2)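 Single MDA-MB-231 cells were seeded at 1,000 cells/well in ultra-low-attachment 6-well plates. Sphere medium was DMEM/F12 1:1 with B-27, N-2 and penicillin/streptomycin, topped up every 3–4 days. Cells were exposed to compounds or metformin for 7 days. Spheres were collected by centrifugation (300 g, 5 min) and counted under an inverted phase-contrast microscope. Mean of three experiments.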"}, "MDA-MB-231 [3]": {"test_system": "MDA-MB-231", "test": "Induction of AMPKalpha phosphorylation at T172 residue in human MDA-MB-231 cells at 20 uM after 3 hrs by Western blotting analysis relative to control", "format": "cell-based", "procedure,_shortened": "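MDA-MB-231 cells in DMEM/F12 (1:1) with 10% FBS at 37°C, 5% CO2. Compounds were given at 20 μM, metformin at 10 mM, for 3 h. Whole-cell lysates were run on SDS–PAGE, blotted to nitrocellulose and probed for phospho-AMPKα (T172), with ECL detection. Phospho-AMPKα was normalized to β-actin.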"}, "MDA-MB-231 [4]": {"test_system": "MDA-MB-231", "test": "Inhibition of mammosphere formation in human MDA-MB-231 cells at 10 uM after 7 days by inverted phase-contrast microscopy", "format": "functional", "settings": "MDA-MB-231, 168 h", "procedure,_shortened": "as §2"}, "MDA-MB-231 [5]": {"test_system": "MDA-MB-231", "test": "Inhibition of mammosphere formation in human MDA-MB-231 cells at 10 mM after 7 days by inverted phase-contrast microscopy", "format": "functional", "settings": "MDA-MB-231, 168 h", "procedure,_shortened": "as §2"}, "MDA-MB-231 [6]": {"test_system": "MDA-MB-231", "test": "Antiproliferative activity against human MDA-MB-231 cells at 1 to 20 mM after 24 hrs by MTT assay", "format": "functional, cell-based", "procedure,_shortened": "as §1"}, "MDA-MB-231 [7]": {"test_system": "MDA-MB-231", "test": "Inhibition of mammosphere formation in human MDA-MB-231 cells at 5 mM after 7 days by inverted phase-contrast microscopy", "format": "functional", "settings": "MDA-MB-231, 168 h", "procedure,_shortened": "as §2"}, "MDA-MB-231 [8]": {"test_system": "MDA-MB-231", "test": "Induction of AMPKalpha phosphorylation at T172 residue in human MDA-MB-231 cells at 10 mM after 3 hrs by Western blotting analysis relative to control", "format": "cell-based", "procedure,_shortened": "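MDA-MB-231 human breast cancer cells grown in DMEM/F12 (1:1) with 10% FBS, penicillin and streptomycin at 37°C, 5% CO2. Treated for 3 h, then whole-cell extracts separated by SDS–PAGE, blotted to nitrocellulose and detected by ECL. Phospho-AMPKα (T172) band normalized to β-actin.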"}, "MDA-MB-231 [9]": {"test_system": "MDA-MB-231", "test": "Cytotoxicity against human MDA-MB-231 cells assessed as CD44+high/CD24-low cells after 48 hrs by FACS-flow cytometry (reference value: 45%)", "format": "functional, cell-based", "procedure,_shortened": "(§3)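 MDA-MB-231 cells were cultured 5 days on low-adherent plates in sphere medium. Spheres were dissociated with accutase (37°C, 5 min), reseeded and treated with compounds for 48 h. Cells were detached with 0.02% EDTA/PBS and stained with anti-CD44-FITC and anti-CD24-PE or isotype controls for 30 min at 4°C in the dark. The CD44high/CD24low fraction was measured by flow cytometry. Mean of three experiments.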"}, "MDA-MB-231 [10]": {"test_system": "MDA-MB-231", "test": "Induction of AMPKalpha phosphorylation at T172 residue in human MDA-MB-231 cells after 3 hrs by Western blotting analysis relative to control", "format": "cell-based", "procedure,_shortened": "(§4)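 MDA-MB-231 cells grown in DMEM/F12 (1:1) with 10% FBS, penicillin/streptomycin at 37°C, 5% CO2. Exposed to compounds over a concentration series for 3 h. Whole-cell extracts were separated by SDS–PAGE and transferred to nitrocellulose. Blots were probed with the indicated antibodies (p-AMPKα, p-Raptor, p21, β-actin) and detected by ECL. p-AMPKα was normalized to β-actin.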"}, "[11]": {"test": "Activation of AMPKalpha in human MDA-MB-231 cells assessed as suppression of mTOR pathway measuring decrease in p70-S6K T389 phosphorylation at 5 to 40 uM after 3 hrs by Western blotting analysis relative to control", "format": "cell-based"}, "MDA-MB-231 [12]": {"test_system": "MDA-MB-231", "test": "Cytotoxicity against human MDA-MB-231 cells assessed as CD44+high/CD24-low cells at 20 uM after 48 hrs by FACS-flow cytometry (reference value: 45%)", "format": "functional", "procedure,_shortened": "as §3"}, "MDA-MB-231 [13]": {"test_system": "MDA-MB-231", "test": "Cytotoxicity against human MDA-MB-231 cells assessed as CD44+high/CD24-low cells at 10 uM after 48 hrs by FACS-flow cytometry (reference value: 45%)", "format": "functional", "procedure,_shortened": "as §3"}, "MDA-MB-231 [14]": {"test_system": "MDA-MB-231", "test": "Activation of AMPKalpha in human MDA-MB-231 cells assessed as increase in Raptor S792 phosphorylation after 3 hrs by Western blotting analysis relative to control", "format": "cell-based", "procedure,_shortened": "as §4"}, "MDA-MB-231 [15]": {"test_system": "MDA-MB-231", "test": "Induction of AMPKalpha-mediated up-regulation of p21 in human MDA-MB-231 cells at 5 to 40 uM after 3 hrs by Western blotting analysis relative to control", "format": "cell-based", "procedure,_shortened": "as §4"}}, "note": "The source made the active and inactive calls. The rule behind the calls is not given here.", "data": [{"smiles": "O=C(O[C@@H]1Cc2c(O)cc(O)cc2O[C@@H]1c1cc(O)c(O)c(O)c1)c1cc(O)c(O)c(O)c1", "note": "[EPIGALOCATECHIN GALLATE]", "values": [{"measurement": "Activity", "setting": "MDA-MB-231 [1]", "value": "Active"}, {"measurement": "inhibition at 20 µM", "setting": "MDA-MB-231 [2]", "value": 51.3, "unit": "%"}, {"measurement": "fold change (FC)", "setting": "MDA-MB-231 [3]", "value": 3.9}, {"measurement": "inhibition at 10 µM", "setting": "MDA-MB-231 [4]", "value": 20.1, "unit": "%"}]}, {"smiles": "CC(=O)Nc1ccc(C(=O)O[C@H]2Cc3ccccc3C[C@H]2OC(=O)c2ccc(NC(C)=O)cc2)cc1", "values": [{"measurement": "fold change (FC)", "setting": "MDA-MB-231 [3]", "value": 6}]}, {"smiles": "CN(C)C(=N)NC(=N)N", "note": "[METFORMIN]", "values": [{"measurement": "inhibition at 10000 µM", "setting": "MDA-MB-231 [5]", "value": 67.6, "unit": "%"}, {"measurement": "Activity", "setting": "MDA-MB-231 [6]", "value": "Active"}, {"measurement": "inhibition at 5000 µM", "setting": "MDA-MB-231 [7]", "value": 41.4, "unit": "%"}, {"measurement": "fold change (FC)", "setting": "MDA-MB-231 [8]", "value": 6.3}]}, {"smiles": "O=C(O[C@H]1Cc2ccccc2C[C@H]1OC(=O)c1cc(O)c(Br)c(O)c1)c1cc(O)c(Br)c(O)c1", "values": [{"measurement": "Activity", "setting": "MDA-MB-231 [9]", "value": "Dose-dependent effect"}, {"measurement": "Activity", "setting": "MDA-MB-231 [1]", "value": "Dose-dependent effect"}, {"measurement": "Activity", "setting": "MDA-MB-231 [10]", "value": "Dose-dependent effect"}, {"measurement": "Activity", "setting": "[11]", "value": "Active"}, {"measurement": "Activity", "setting": "MDA-MB-231 [12]", "value": 18, "unit": "%"}, {"measurement": "inhibition at 20 µM", "setting": "MDA-MB-231 [2]", "value": 66.7, "unit": "%"}, {"measurement": "Activity", "setting": "MDA-MB-231 [13]", "value": 30.5, "unit": "%"}, {"measurement": "Activity", "setting": "MDA-MB-231 [14]", "value": "Dose-dependent effect"}, {"measurement": "fold change (FC)", "setting": "MDA-MB-231 [3]", "value": 13.5}, {"measurement": "Activity", "setting": "MDA-MB-231 [15]", "value": "Active"}, {"measurement": "inhibition at 10 µM", "setting": "MDA-MB-231 [4]", "value": 45.1, "unit": "%"}]}, {"smiles": "Nc1ccc(C(=O)O[C@H]2Cc3ccccc3C[C@H]2OC(=O)c2ccc(N)cc2)cc1", "values": [{"measurement": "Activity", "setting": "MDA-MB-231 [9]", "value": "Dose-dependent effect"}, {"measurement": "Activity", "setting": "MDA-MB-231 [1]", "value": "Dose-dependent effect"}, {"measurement": "Activity", "setting": "MDA-MB-231 [10]", "value": "Dose-dependent effect"}, {"measurement": "Activity", "setting": "[11]", "value": "Active"}, {"measurement": "Activity", "setting": "MDA-MB-231 [12]", "value": 13.9, "unit": "%"}, {"measurement": "inhibition at 20 µM", "setting": "MDA-MB-231 [2]", "value": 73.3, "unit": "%"}, {"measurement": "Activity", "setting": "MDA-MB-231 [13]", "value": 25.6, "unit": "%"}, {"measurement": "Activity", "setting": "MDA-MB-231 [14]", "value": "Dose-dependent effect"}, {"measurement": "fold change (FC)", "setting": "MDA-MB-231 [3]", "value": 13.7}, {"measurement": "Activity", "setting": "MDA-MB-231 [15]", "value": "Active"}, {"measurement": "inhibition at 10 µM", "setting": "MDA-MB-231 [4]", "value": 52.2, "unit": "%"}]}, {"smiles": "O=C(O[C@H]1Cc2ccccc2C[C@H]1OC(=O)c1cc(O)c(O)c(O)c1)c1cc(O)c(O)c(O)c1", "values": [{"measurement": "fold change (FC)", "setting": "MDA-MB-231 [3]", "value": 5.1}]}, {"smiles": "O=C(O[C@H]1Cc2ccccc2C[C@H]1OC(=O)c1cc(O)cc(O)c1)c1cc(O)cc(O)c1", "values": [{"measurement": "fold change (FC)", "setting": "MDA-MB-231 [3]", "value": 5.1}]}, {"smiles": "CC(=O)Oc1cc(OC(C)=O)c2c(c1)O[C@H](c1cc(OC(C)=O)c(OC(C)=O)c(OC(C)=O)c1)[C@H](OC(=O)c1cc(OC(C)=O)c(OC(C)=O)c(OC(C)=O)c1)C2", "values": [{"measurement": "fold change (FC)", "setting": "MDA-MB-231 [3]", "value": 3.9}]}]}
